Assay outcomes deposited in PubChem BioAssay by several laboratories.
Rows were chosen to be rich in hits. Some 4.3% of all compounds tested hit in one or more screens of this group.
ALR H2O2 inh: blocks human ALR sulfhydryl oxidase activity; P55789; purified ALR, DTT oxidation, H2O2 HRP-luminol luminescence; inhibition, % (no concentration beside the values); 290,000 compounds, 3.8% hits;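 active means mean replicate inhibition above about 79%, with every replicate also reaching it, limit read from the data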
Target sequence (P55789 whole entry, looked up): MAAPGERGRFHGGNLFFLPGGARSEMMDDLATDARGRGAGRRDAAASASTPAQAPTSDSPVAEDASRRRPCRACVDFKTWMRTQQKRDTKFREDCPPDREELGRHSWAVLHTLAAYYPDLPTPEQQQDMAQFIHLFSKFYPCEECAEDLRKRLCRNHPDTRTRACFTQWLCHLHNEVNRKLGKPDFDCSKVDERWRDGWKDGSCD
PREPL inh: human PREPL enzyme inhibition. Q4J6C6. recombinant PREPL, fluorescence polarization activity-based probe. inhibition, % at 5.96 µM. 320,000 compounds, 0.68% hits; in the data active means inhibition above about 43%;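 further: 0% = enzyme with DMSO and 100% = wells lacking enzyme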
RBBP9 inhibitor: inhibitors of human serine hydrolase RBBP9. recombinant RBBP9, FP-Rh probe fluorescence polarization. inhibition, % at 7.94 µM. 220,000 compounds, 0.2% hits;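 active means inhibition above the campaign mean of all tested compounds plus 3 SD, cut at about 14% in these data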;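 further: plate controls were DMSO wells with RBBP9 for no effect and wells lacking RBBP9 protein for full effect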
Target sequence (O75884 whole entry, looked up): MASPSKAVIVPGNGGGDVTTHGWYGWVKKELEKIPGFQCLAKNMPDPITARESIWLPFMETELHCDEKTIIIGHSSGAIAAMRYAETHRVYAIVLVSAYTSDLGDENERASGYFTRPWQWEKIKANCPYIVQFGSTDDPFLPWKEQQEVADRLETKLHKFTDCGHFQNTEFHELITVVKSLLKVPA
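system = RBBP9 protein | input = RBBP9 at 2.5 µM in dispensed solution, before mixing | measured by = fluorescence polarization (mP), excitation 525 nm, emission 598 nm | incubation = enzyme-compound preincubation 30 min, then probe labeling 45 min, 25 °C | buffer or medium = Tris-NaCl-Pluronic buffer, pH 8.0 | compound = single dose 7.94 µM | also added = FP-Rh probe, 375 nM dispensing solution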
UBC9 SUMO inh: inhibitors of human SUMOylation (UBC9). 290,000 compounds, 0.36% hits. P63279. inhibition, % at 35 µM. HTRF SUMOylation assay, SAE1/SAE2 + UBC9, in vitro; in the data active means inhibition above about 50%, passing the limit was not always enough
UBC13 inh: blocks human UBC13 polyubiquitin chain formation. P61088. TR-FRET. inhibition, % at 20 µM. AID 485273. 330,000 compounds, 0.47% hits; in the data active means inhibition above about 45%, passing the limit was not always enough
Target sequence (P61088 whole entry, looked up): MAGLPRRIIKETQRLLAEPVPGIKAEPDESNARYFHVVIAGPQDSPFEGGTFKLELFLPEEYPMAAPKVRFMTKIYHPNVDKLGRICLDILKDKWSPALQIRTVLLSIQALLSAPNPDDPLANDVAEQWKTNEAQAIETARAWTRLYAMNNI
Rin1-Abl PPI inh: blocks binding of human Rin1 to Abl; inhibition, % at 7.35 µM; AID 588664; 360,000 compounds, 0.4% hits; TR-FRET Rin1/Abl binding, biochemical; P00519+Q13671; in the data active means inhibition above about 5%, passing the limit was not always enough
Active calls of the source: *; . = no result given.

SMILES | ALR H2O2 inh | PREPL inh | RBBP9 inhibitor | UBC9 SUMO inh | UBC13 inh | Rin1-Abl PPI inh
Nc1nc(CCl)nc(Nc2ccccc2)n1 | 87.3* | 1.9 | -3.5 | 4.4 | 2.7 | -0.5
CCc1ccc2nc3n[nH]c(N)c3cc2c1 | 90.2* | 10.3 | -6.3 | -1.6 | -19.9 | -5.2
O=C1OC(c2ccccc2)/C(=C(/O)c2ccc(Cl)cc2)C1=O (centres undefined) | 98.5* | -6.1 | -2.0 | 3.8 | -3.2 | 3.7
Cc1cc(C)cc(-n2cccc2/C=C2/C(=N)N3C(=NC2=O)SN=C3S(C)(=O)=O)c1 | 88.0* | -2.4 | -14.0 | 37.0 | -9.1 | -2.6
CCOC(=O)c1ccc2[nH]c3ccccc3c2c1 | -0.2 | -1.2 | -4.0 | 17.2 | 12.8 | 0.7
Cc1nn2c(NCCOCCO)c3c(nc2c1-c1ccccc1)CCCC3 | 86.4* | 10.7 | -1.1 | -2.0 | 1.3 | -2.8
Cc1snc(SCc2ccc(Cl)cc2)c1C#N | -1.6 | 14.2 | . | 5.8 | 6.0 | -2.0
O=C(Nc1ccccc1Cl)C1CCN(S(=O)(=O)c2cccc3nonc23)CC1 | -9.9 | 1.8 | . | -1.7 | -8.2 | 0.0
CCNc1nc(OC)nc(N(OC)S(=O)(=O)c2ccc(C)cc2)n1 | 82.0* | 3.4 | . | 7.7 | -3.6 | 2.6
O=C(OCCN1CCN(C2=NS(=O)(=O)c3ccccc32)CC1)c1ccccc1F | 26.1 | 19.8 | . | 16.5 | -1.0 | 0.7
Cc1cc(C(=O)NN=C2CCCCC2)c2ccccc2n1 | 84.3* | -0.1 | 0.0 | 1.5 | . | -1.7
CCCCC(Sc1nc(N)c(NC(=O)c2ccc(OC)cc2)c(=O)[nH]1)C(=O)O (centres undefined) | 0.8 | 0.5 | -2.7 | 15.4 | 9.8 | 2.2
Cc1cc(C)cc(-n2ncc3c2CCCC3NC(=O)c2cc(C)n(C)n2)c1 (centres undefined) | 83.6* | -0.3 | . | -2.0 | 0.0 | -1.9
CC1=NN(c2ccc(C(=O)O)cc2)C(=O)CC1 | -0.4 | 0.5 | . | -5.3 | -7.5 | 1.5
CC(C)OCC(O)CCc1n[nH]c(=S)n1-c1ccccc1 (centres undefined) | 88.3* | -7.4 | -1.1 | -8.6 | 3.3 | 0.3
COc1cc([N+](=O)[O-])cc(CN2CCCCC2)c1O | 98.0* | 7.7 | -1.5 | 0.2 | -5.0 | -2.9
O=C(Nc1ccccc1N1CCCC1)C1CC(=O)N(Cc2ccccc2)C1 (centres undefined) | 97.5* | 7.6 | . | . | 6.7 | -0.2
Cc1ccc(NC2CCCN(C(=O)c3cn4cc(Cl)ccc4n3)C2)cc1C (centres undefined) | 99.1* | 24.4 | . | -5.5 | -2.1 | -3.9
COc1cc(C)ccc1OCC(=O)OCC(=O)NCC1CCCCC1 | -3.8 | 6.7 | . | . | 6.8 | 4.1
CN(CCOc1ccc(-c2ccn(S(=O)(=O)c3cccc4ccccc34)n2)cc1)c1ccccn1 | -3.2 | 2.2 | -6.1 | 1.1 | 2.5 | 0.6
Cc1cc(C)c2oc(=O)cc(CN3CCOCC3)c2c1 | 1.1 | 5.4 | -1.1 | -1.4 | 3.9 | -1.9
CC(=O)Nc1ccc(NCN2C(=O)C3C4CCC(C4)C3C2=O)cc1 (centres undefined) | 84.6* | -11.0 | 3.4 | 15.7 | 11.6 | 0.1
Cc1nc(N2CCCCC2)c2c(C)c(C(=O)Nc3ccc4c(c3)OCCO4)sc2n1 | -3.6 | 23.2 | . | -14.1 | 2.3 | -0.4
S=c1nc(-c2ccc(Cl)cc2)[nH][nH]1 | . | 4.0 | -13.2 | 24.2 | -8.3 | 0.2
COc1ccc(C)cc1NCc1ccc([N+](=O)[O-])cc1 | 98.7* | 13.0 | . | 1.9 | 1.2 | 0.0
SMILES | ALR H2O2 inh | PREPL inh | RBBP9 inhibitor | UBC9 SUMO inh | UBC13 inh | Rin1-Abl PPI inh
CC1(C)CC2CC(C)(CN2Cc2c(O)ccc3ccccc23)C1 (centres undefined) | 94.6* | 7.7 | 1.5 | 16.3 | 0.9 | 0.0
CCCCN1C(=O)C(CC(=O)NC2CC2)CC(C(=O)N(CC)CC)=C1C (centres undefined) | . | . | . | . | . | -4.5
COc1ccc(Nc2nc(Nc3ccc(OC)cc3)nc(-n3[nH]c(=O)c(C)c3C)n2)cc1 | 84.2* | 14.2 | -2.6 | -9.9 | -26.6 | -0.6
CC(=O)Nc1ccc(SCCN2CC[C@@H](C(C)(C)C)CCC2=O)cc1 | 99.0* | 3.1 | . | . | 3.9 | 1.7
CN(C)C(CNC(=O)CN1C(=O)NC2(CCc3ccccc32)C1=O)c1ccco1 (centres undefined) | 99.6* | 0.0 | -2.6 | 11.6 | 5.4 | 3.8
Cc1ccc(CC(=O)NCc2ccc3c(c2)OCO3)cc1 | 0.3 | 9.4 | 1.9 | 19.8 | -1.4 | -2.9
CCOc1ccc2nc(N(CCCN(C)C)C(=O)c3ccc(S(=O)(=O)N4CCCC4)cc3)sc2c1 | -1.6 | -5.2 | . | -4.7 | 27.1 | 6.3
COCC(=O)Nc1nc(-c2ccc([N+](=O)[O-])cc2)cs1 | 97.5* | 19.4 | -5.5 | 4.2 | -7.1 | -3.9
COc1ccc(-n2c(CN3CCN(C)CC3)nc3ccc([N+](=O)[O-])cc3c2=O)c(OC)c1 | -15.8 | 24.8 | . | 2.9 | -7.8 | 3.2
O=C1N[C@@H](c2ccccc2)COC(=O)[C@@H](Cc2ccc(F)cc2)C/C=C\C[C@H]1CC(=O)N(CCO)Cc1ccccc1 | 0.7 | 37.1 | . | . | -9.2 | -4.0
COc1ccc(NC(=O)CSc2nnc3ccc(-c4cccnc4)nn23)cc1OC | -13.0 | 11.5 | . | . | -6.6 | -0.6
CC(NC(=O)c1ccccc1)C(=O)N/N=C/c1ccco1 (centres undefined) | . | 10.8 | . | 1.9 | 4.1 | -1.4
O=[N+]([O-])c1ccc(O)c(/C=N/Nc2nn[nH]n2)c1 | 83.6* | 3.0 | -0.1 | -22.9 | -51.7 | 2.6
CCNc1nc(NCC)nc(N/N=C/c2ccc(O)c(O)c2)n1 | 98.7* | 5.6 | 2.0 | 8.8 | -1.4 | 2.3
O=C(NCc1cccc(Cl)c1)c1cccc2c(-c3cccnc3)coc12 | . | . | . | . | . | -2.6
Cn1ccnc1SCc1cn2cc(Br)ccc2n1 | 98.6* | 10.2 | 0.9 | 15.1 | 2.8 | 1.4
CN(C)c1cccc(C(=O)NNC(=O)CN2C(=O)C3CC=CCC3C2=O)c1 (centres undefined) | 39.5 | 20.9 | . | . | 12.4 | 0.2
CCOc1ccc(NS(=O)(=O)c2ccc(C(=O)NCC(c3ccc(OC)cc3)N3CCCC3)cc2)cc1 (centres undefined) | 0.7 | -12.6 | . | . | 17.8 | 0.6
CCn1c(-c2cc(Br)cc(OC)c2O)nc2cc(S(=O)(=O)N(C)C)ccc21 | 90.7* | -2.5 | -5.3 | 6.2 | 0.9 | 0.8
COc1ccc2c(/C=C/c3cc[n+](C)cc3)c[nH]c2c1 | -6.4 | 16.4 | . | 1.6 | -151.3 | -19.4
CNC(=S)NNc1ccccc1[N+](=O)[O-] | 97.6* | 4.2 | -5.3 | 2.3 | -12.8 | -0.5
O=CN1CCN(C=O)C(O)C1O (centres undefined) | . | . | . | . | . | 1.4
COc1ccc(N2CCN(C(=O)CCCn3nnnc3CN3CCOCC3)C(C)C2)cc1 (centres undefined) | 99.0* | 7.2 | . | -3.7 | -3.5 | 2.7
COc1cccc(-c2nc(CS(=O)CC(=O)NC3CCCC3)c(C)o2)c1 (centres undefined) | 98.6* | 1.6 | -9.9 | 25.1 | 0.9 | -1.4
CCc1ccc(OC)c(-c2csc(N)n2)c1 | 98.2* | 2.6 | -4.0 | -8.4 | 18.0 | -2.4
